# In ChEMBL document CHEMBL2010658, “Caspase-1 and -3 inhibiting drimane sesquiterpenoids from the extremophilic fungus Penicillium solitum” (J Nat Prod, 2012):
# Activity calls are given as the source filed them. The calls are words filed in the database; no cut-off is given here.
# What was measured:
# [1] = target: Stromelysin-1 (Homo sapiens) (UniProt P08254); assay: Inhibition of MMP3 by signal transduction fluorometric assay
# How it was run: (§1)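 Fluorometric enzyme inhibition assays. Reference inhibitors were Ac-YVAD-CHO for caspase-1, Ac-DEVD-CHO for caspase-3, and NNGH for MMP-3.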
# Caspase-1 (Homo sapiens) = target: T1, Caspase-1 (Homo sapiens) (UniProt P29466); assay: (§2) Inhibition of caspase 1 by signal transduction fluorometric assay; how it was run: as §1
# T1 sequence (whole entry): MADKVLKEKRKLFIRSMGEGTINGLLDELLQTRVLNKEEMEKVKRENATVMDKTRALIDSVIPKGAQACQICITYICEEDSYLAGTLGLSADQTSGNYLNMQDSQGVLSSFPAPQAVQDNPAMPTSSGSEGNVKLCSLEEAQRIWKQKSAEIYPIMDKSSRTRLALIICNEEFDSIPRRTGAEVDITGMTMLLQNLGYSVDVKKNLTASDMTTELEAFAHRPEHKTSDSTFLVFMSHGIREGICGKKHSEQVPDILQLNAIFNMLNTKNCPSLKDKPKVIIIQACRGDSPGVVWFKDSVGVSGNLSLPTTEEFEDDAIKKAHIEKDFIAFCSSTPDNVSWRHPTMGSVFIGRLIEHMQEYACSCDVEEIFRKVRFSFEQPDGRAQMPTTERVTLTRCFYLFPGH
# Caspase-3 (Homo sapiens) = target: T2, Caspase-3 (Homo sapiens) (UniProt P42574); assay: (§3) Inhibition of caspase 3 by signal transduction fluorometric assay; how it was run: as §1
# T2 sequence (whole entry): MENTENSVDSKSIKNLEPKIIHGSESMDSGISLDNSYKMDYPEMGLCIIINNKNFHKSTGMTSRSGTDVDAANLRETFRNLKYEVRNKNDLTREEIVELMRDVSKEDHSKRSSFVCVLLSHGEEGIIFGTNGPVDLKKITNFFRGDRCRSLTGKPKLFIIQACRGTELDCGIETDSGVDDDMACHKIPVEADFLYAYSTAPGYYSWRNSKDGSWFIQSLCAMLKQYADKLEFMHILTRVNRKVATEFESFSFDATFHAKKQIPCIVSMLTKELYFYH
# THP-1 = assay: Antiinflammatory activity in human THP1 cells assessed as inhibition of titanium dioxide nanowires/LPS-induced IL-1beta production at 1 to 100 uM after 24 hrs by ELISA; type: functional, cell-based
# How it was run: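 PMA-differentiated THP-1 cells (1 μg/mL PMA, 24 h beforehand), grown in RPMI with 10% FBS, 0.05 mM 2-mercaptoethanol and pyruvate. Cells were scraped, pelleted, and resuspended at 1.0 × 10⁶ cells/mL. They were exposed to compound at 1, 10 and 100 μM plus LPS (20 ng/mL) and TiO₂ nanowires (100 μg/mL) for 24 h at 37 °C. IL-1β was measured by ELISA and viability by MTS (490 nm).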
# Caspase-1 = target: T3, Caspase-1 (Homo sapiens, UniProt P29466); assay: as §2; how it was run: as §1
# T3 sequence (P29466 whole entry): T1 sequence (whole entry)
# Caspase-3 = target: T4, Caspase-3 (Homo sapiens, UniProt P42574); assay: as §3; how it was run: as §1
# T4 sequence (P42574 whole entry): T2 sequence (whole entry)
# Stromelysin-1 (Homo sapiens), sequence (P08254 100-477 limits assumed): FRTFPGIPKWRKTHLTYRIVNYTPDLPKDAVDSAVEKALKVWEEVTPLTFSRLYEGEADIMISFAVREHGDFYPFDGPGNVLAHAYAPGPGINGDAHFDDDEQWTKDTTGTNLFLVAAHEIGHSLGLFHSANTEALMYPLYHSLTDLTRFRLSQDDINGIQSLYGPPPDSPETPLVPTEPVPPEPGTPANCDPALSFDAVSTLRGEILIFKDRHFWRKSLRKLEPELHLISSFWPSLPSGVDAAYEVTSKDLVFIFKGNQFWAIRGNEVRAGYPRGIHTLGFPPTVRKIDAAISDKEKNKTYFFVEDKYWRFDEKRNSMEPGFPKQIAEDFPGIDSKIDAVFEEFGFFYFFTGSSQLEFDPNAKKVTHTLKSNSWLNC
Structure (SMILES),inhibition [1],inhibition (Caspase-1 (Homo sapiens)),inhibition (Caspase-3 (Homo sapiens)),IC50 (Caspase-1),IC25 (Caspase-3 (Homo sapiens)),IC50 (Caspase-3),inhibition (THP-1)
CC(=O)N[C@H](C(=O)O[C@H]1CCC(C)(C)[C@@H]2CC=C3C(=O)OC[C@]3(O)[C@@]12C)C(C)C (relative stereo),–,–,–,90 µM,10 µM,50 µM,Active
CC(=O)N[C@H](C(=O)O[C@H]1CCC(C)(C)[C@@H]2CC=C3C(=O)OC[C@@H]3[C@@]12C)C(C)C (relative stereo),–,–,–,100 µM,15 µM,200 µM,Active

# Now from value to compound, other results behind:
inhibition [1],inhibition (Caspase-1 (Homo sapiens)),inhibition (Caspase-3 (Homo sapiens)),IC50 (Caspase-1),IC25 (Caspase-3 (Homo sapiens)),IC50 (Caspase-3),Structure (SMILES),inhibition (THP-1)
inactive,inactive,inactive,–,–,–,CCCCCCCCCC[C@H](C(=O)OC)[C@]1(C(=O)OC)CCC(=O)O1,–
inactive,inactive,inactive,–,–,–,CCCCCCCCCC[C@H](C(=O)OC)[C@@](O)(CCC(=O)OC)C(=O)OC,–
inactive,inactive,inactive,–,–,–,C=CCCCCCCCC[C@H](C(=O)OC)[C@@](O)(CCC(=O)OC)C(=O)OC,–
